Experimental data taken from the array DNA melting data of Ke et al. (doi:10.1101/2024.01.08.574731).

Key:
[1] = melting temperature; fluorescence melt of hairpins on a sequencing array, two-state fit, raised by 9.35 °C to match UV melts; settings: sodium 0.088 M
How it was run: (§1)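 On a sequenced MiSeq flow cell, library hairpins with annealed Cy3 and quencher oligos were imaged for Cy3 fluorescence in 2.5 °C steps up to 60 °C, in 50 mM Na-HEPES pH 8.0, 25 mM NaCl. Normalisation used pre-quench Cy3 and control constructs. Bootstrapped two-state fits gave melting temperature and folding enthalpy, combined by inverse variance across four replicates and with fitted temperatures raised by 9.35 °C to match UV melts.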

[2] = folding enthalpy; higher = less favourable; fluorescence melt of hairpins on a sequencing array, two-state fit; settings: sodium 0.088 M
How it was run: as §1

Sequence	Tm [1] [°C]	folding enthalpy [2] [kcal/mol]
GCAGATCGAAAGATATGC (((.(((....))).)))	54.7	-36.7
GGTTCAGGAAACTAAACC ((((.((....)).))))	28.6	-15.3
GCATAGCGAAAGCACTGC (((..((....))..)))	39.6	-13.9
GCTACGGCGAAAGCCAGC (((..(((....))))))	42.9	-13.3
GCCGCGCGAAAGCGCAGC ((.((((....)))).))	64	-15.2
GCGGGGCGAAAGCCGTGC ((..(((....)))..))	62.5	-27.3
GCGTCTAACGC ((((...))))	53.3	-20.6
GTCTATCGAAAGATCGAC (((.(((....))).)))	41.4	-40.4
GATTTCGAAAGAAATC ((((((....))))))	55	-38.2
TTGTAGAAATACAA (((((....)))))	24.9	-6.32
GATCACTTATGTGATC ((((((....))))))	56.7	-37.5
GTGGTAGAAATACCAC ((((((....))))))	53.6	-36.1
GGGTTGGGAAACCGACCC ((((.((....)).))))	58.4	-45.4
GGATAAGGAAACTTATCC (((((((....)))))))	52.8	-37.6
GCCGCACGAAAGTGGGC (((.(((....))))))	62.8	-20.9
GATCAGACGAAAGTCATC (((..(((....))))))	23.3	-9.11
GGCATAGGAAACCATGCC (((((.(....).)))))	48.7	-30
GATCCCTCTGGGATC ((((((...))))))	66.6	-31.3
GCCCTCGAAAGAGCGGC ((((((....))).)))	55.7	-37.3
GCTCGCGAAAGCGTCAGC ((((((....)))..)))	41.4	-12.3
GTCAGCGAAAGCTCTGAC ((((((....)))..)))	37.3	-18.5
GATCGACTCTTCGATC ((((((....))))))	52.7	-39.5
GGAGACGAAAGTCCATCC ((((((....)))..)))	30.3	-10.1

Sequence	Tm [1] [°C]	folding enthalpy [2] [kcal/mol]
GCTTCGCGAAAGCAATGC ((.(.((....)).).))	33.2	-16.4
GATGTCGGAAACGACATC (((((((....)))))))	68.4	-36.4
GTGGAAACGAAAGTTCAC (((..(((....))))))	33.7	-19.5
GCCCATGGAAACACGGGC ((((.((....)).))))	49.4	-43
GAAAGCGAAAGCTAATTC ((((((....)))..)))	28.8	-8.31
GGCTTCGGAAACGAGGCC (((.(((....))).)))	58.8	-46.7
GCCGTAGCGAAAGCTGGC (((..(((....))))))	55.6	-31.5
GCCCGCGAAAGCGCAGGC ((((((....)))..)))	56.3	-20.1
GGCGCCCGAAAGGGGCC (((.(((....))))))	67.4	-17.2
GCAACGCGAAAGCGAGGC ((..(((....)))..))	59.9	-13.5
GCATAAACGAAAGTTTGC (((..(((....))))))	37.4	-18.5
GATCAATCTCTTGATC ((((((....))))))	43.2	-30.1
GGAAACCGAAAGGTGTCC (((.(((....))).)))	52.4	-31.1
GATCCATACATGGATC ((((((....))))))	55.8	-50.8
GAGGTACGAAAGTAGCTC (((.(((....))).)))	57.9	-44.4
GCATTATCGAAAGATTGC (((..(((....))))))	30.6	-14.4
CAGAGGAAACTCTG (((((....)))))	45	-21.1
GGTTTTGAAAAAAACC ((((((....))))))	51.5	-26.5
GATCCGTTTGCGGATC ((((((....))))))	62.3	-37.7
GGAAAGGCGAAAGCCTCC (((..(((....))))))	41.3	-10.6
GATCCTGGCAAGGATC ((((((....))))))	63.3	-44.6
GCGCTCGAAAGAGGTCGC ((((((....)))..)))	47.9	-25.2
GATCCCCACTGGGATC ((((((....))))))	62.2	-35.3

Sequence	Tm [1] [°C]	folding enthalpy [2] [kcal/mol]
GAGAGGCGAAAGCCGCTC (((.(((....))).)))	66.1	-18.9
GCGGACGGAAACGCCCAC (.((.((....)).)).)	36.6	-18.9
GACTGCGGAAACGTGGTC (((..((....))..)))	46.5	-32.8
GATCTCGCACGAGATC ((((((....))))))	61	-44.6
GATCCGTGTACGGATC ((((((....))))))	63.6	-45
GGGCGGCGAAAGCCACCC (((.(((....))).)))	67.3	-26.3
GGTCGCGGAAACGCGATC (.(((((....))))).)	63.7	-17.6
GGTAGCGGAAACGTTACC ((((.((....)).))))	50.4	-32.4
GTATTCGAAAGAATTAC ((((((....))).)))	31.4	-13
GATCTGAGTCAGATC ((((((...))))))	47.5	-36.5
GCAGTCGAAAGACCGTGC ((((((....)))..)))	38.1	-16.8
GTCTAAGGAAACTCAGAC ((((.((....)).))))	26.6	-11.5
CTGTTGAAAAACAG (((((....)))))	42.3	-23.7
GCATGTCGAAAGACTGC (((.(((....))))))	56.1	-35
CGATCGGAAACGAGATCG ((((((....)))..)))	42.5	-28.4
GGCCCGCCGAAAGGCGCC (((..(((....))))))	38	-7.51
GGAACCGAAAGGTATCC ((((((....))).)))	40.8	-18.2
GTAGACCCGAAAGGGTAC (((..(((....))))))	32.3	-9.26
GGGGGTCGAAAGACTCCC (((.(((....))).)))	63.4	-43.5
GCTAGCGAAAGCTACAGC ((((((....)))..)))	39.6	-15.5
GGCATTGGAAACGATGCC (((((.(....).)))))	55.6	-42.5
GGTGTAGGAAACTACATC (.(((((....))))).)	42.2	-27.4
GGAGCCGAAAGGCGGTCC ((((((....)))..)))	48.1	-9.55

Sequence	Tm [1] [°C]	folding enthalpy [2] [kcal/mol]
GGTCGCGAAAGCGCACC ((((((....))).)))	60.3	-20.8
GTATCACGAAAGTGTAC (((.(((....))))))	42.6	-18.1
GCATAAGGAAACCTATGC (((((.(....).)))))	39.2	-27.1
GTCGACGAAAGTCCGAC ((((((....))).)))	51.7	-21.3
GCAATTCGAAAGAAATGC (((.(((....))).)))	46.1	-36.8
GATCCGACGACGGATC ((((((....))))))	56.7	-36.6
GCGGCGACGAAAGTCCGC (((..(((....))))))	55.6	-17.8
GAACGGGGAAACCTGTTC ((((.((....)).))))	49	-32.4
GCTAACGGAAACGTTGGC ((.((((....)))).))	52.6	-36.1
GCGAGCGTCGC ((((...))))	60	-10.2
GATACCGAAAGGTATATC ((((((....)))..)))	45.2	-16.3
GATCTTCCGGAAGATC ((((((....))))))	53.1	-55.2
GCAAATGCGAAAGCATGC (((..(((....))))))	51.4	-15
GGGGAGCCGAAAGGCCCC (((..(((....))))))	61.9	-13.2
GATGGCCGAAAGGCTATC (((.(((....))).)))	57.5	-27.8
GATCAGGGGACTGATC ((((((....))))))	53.8	-32.5
GCACGTGGAAACACGTAC (.(((((....))))).)	44.1	-14.2
GCGCCCGAAAGGGCCGC ((((((....))).)))	68	-11.5
GATCATTAAAATGATC ((((((....))))))	45.2	-29.5
GAGTCCGGAAACGGACCC (.(((((....))))).)	46.2	-9.42
GCAAATTCGAAAGAATGC (((..(((....))))))	35.8	-18.4
GAGGTTCCGAAAGGACTC (((..(((....))))))	31.6	-14.9
GTATGAGGAAACTCATGC (.(((((....))))).)	44.5	-26.4
